From ChEMBL document CHEMBL4715736, “Identification of anticancer agents based on the thieno[2,3-b]pyridine and 1H-pyrazole molecular scaffolds” (2016)

Assays:
Type in all cases: functional
[1] = system: K562; test: Growth inhibition of human K562 cells assessed as cell growth at 0.01 uM incubated for 48 hrs by sulforhodamine B assay relative to control; conditions: read-out: Activity
[2] = system: NCI-H460; test: Growth inhibition of human NCI-H460 cells assessed as cell growth at 0.01 uM incubated for 48 hrs by sulforhodamine B assay relative to control; conditions: read-out: Activity
[3] = system: SF-268; test: Growth inhibition of human SF-268 cells assessed as cell growth at 0.01 uM incubated for 48 hrs by sulforhodamine B assay relative to control; conditions: read-out: Activity
[4] = system: Malme-3M; test: Growth inhibition of human Malme-3M cells assessed as cell growth at 0.01 uM incubated for 48 hrs by sulforhodamine B assay relative to control; conditions: read-out: Activity
[5] = system: OVCAR-5; test: Growth inhibition of human OVCAR-5 cells assessed as cell growth at 0.01 uM incubated for 48 hrs by sulforhodamine B assay relative to control; conditions: read-out: Activity
[6] = system: ACHN; test: Growth inhibition of human ACHN cells assessed as cell growth at 0.01 uM incubated for 48 hrs by sulforhodamine B assay relative to control; conditions: read-out: Activity
[7] = system: SN12C; test: Growth inhibition of human SN12C cells assessed as cell growth at 0.01 uM incubated for 48 hrs by sulforhodamine B assay relative to control; conditions: read-out: Activity
[8] = system: K562; test: Growth inhibition of human K562 cells assessed as cell growth at 0.1 uM incubated for 48 hrs by sulforhodamine B assay relative to control; conditions: read-out: Activity
[9] = system: COLO 205; test: Growth inhibition of human COLO 205 cells assessed as cell growth at 0.1 uM incubated for 48 hrs by sulforhodamine B assay relative to control; conditions: read-out: Activity
Procedure, shortened: (§1)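 NCI Developmental Therapeutics Program NCI60 panel. Compounds that were active in the 10 µM one-dose screen went on to dose–response testing. Growth at each concentration is expressed relative to untreated control (100%). GI50 (concentration giving 50% of maximal inhibition of proliferation) and TGI (concentration giving total growth inhibition) were derived from the curves.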

[10] = system: HCC 2998; test: Growth inhibition of human HCC 2998 cells assessed as cell growth at 0.1 uM incubated for 48 hrs by sulforhodamine B assay relative to control; conditions: read-out: Activity; procedure, shortened: as §1
[11] = system: UACC-62; test: Growth inhibition of human UACC-62 cells assessed as cell growth at 0.1 uM incubated for 48 hrs by sulforhodamine B assay relative to control; conditions: read-out: Activity
[12] = system: IGROV-1; test: Growth inhibition of human IGROV-1 cells assessed as cell growth at 0.1 uM incubated for 48 hrs by sulforhodamine B assay relative to control; conditions: read-out: Activity
[13] = system: OVCAR-5; test: Growth inhibition of human OVCAR-5 cells assessed as cell growth at 0.1 uM incubated for 48 hrs by sulforhodamine B assay relative to control; conditions: read-out: Activity
[14] = system: A498; test: Growth inhibition of human A498 cells assessed as cell growth at 0.1 uM incubated for 48 hrs by sulforhodamine B assay relative to control; conditions: read-out: Activity; procedure, shortened: as §1
[15] = system: SNB-19; test: Growth inhibition of human SNB-19 cells assessed as cell growth at 1 uM incubated for 48 hrs by sulforhodamine B assay relative to control; conditions: read-out: Activity
[16] = system: MDA-MB-435; test: Growth inhibition of human MDA-MB-435 cells assessed as cell growth at 1 uM incubated for 48 hrs by sulforhodamine B assay relative to control; conditions: read-out: Activity
[17] = system: UACC-257; test: Growth inhibition of human UACC-257 cells assessed as cell growth at 1 uM incubated for 48 hrs by sulforhodamine B assay relative to control; conditions: read-out: Activity
[18] = system: UACC-62; test: Growth inhibition of human UACC-62 cells assessed as cell growth at 1 uM incubated for 48 hrs by sulforhodamine B assay relative to control; conditions: read-out: Activity
[19] = system: SN12C; test: Growth inhibition of human SN12C cells assessed as cell growth at 1 uM incubated for 48 hrs by sulforhodamine B assay relative to control; conditions: read-out: Activity
[20] = system: PC-3; test: Growth inhibition of human PC-3 cells assessed as cell growth at 1 uM incubated for 48 hrs by sulforhodamine B assay relative to control; conditions: read-out: Activity
[21] = system: HOP-62; test: Growth inhibition of human HOP-62 cells assessed as cell growth at 100 uM incubated for 48 hrs by sulforhodamine B assay relative to control; conditions: read-out: Activity
[22] = system: COLO 205; test: Growth inhibition of human COLO 205 cells assessed as cell growth at 100 uM incubated for 48 hrs by sulforhodamine B assay relative to control; conditions: read-out: Activity; procedure, shortened: as §1
[23] = system: HCT-116; test: Growth inhibition of human HCT-116 cells assessed as cell growth at 100 uM incubated for 48 hrs by sulforhodamine B assay relative to control; conditions: read-out: Activity
[24] = system: SNB-19; test: Growth inhibition of human SNB-19 cells assessed as cell growth at 100 uM incubated for 48 hrs by sulforhodamine B assay relative to control; conditions: read-out: Activity
[25] = system: CAKI-1; test: Growth inhibition of human CAKI-1 cells assessed as cell growth at 100 uM incubated for 48 hrs by sulforhodamine B assay relative to control; conditions: read-out: Activity; procedure, shortened: as §1
[26] = system: CCRF-CEM; test: Growth inhibition of human CCRF-CEM cells incubated for 48 hrs by sulforhodamine B assay; procedure, shortened: as §1
[27] = system: MOLT-4; test: Growth inhibition of human MOLT-4 cells incubated for 48 hrs by sulforhodamine B assay; conditions: for CC50: read-out: LC50 (the source's name)
Procedure, shortened: (§2)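 NCI60 panel at the NCI Developmental Therapeutics Program. Only compounds active in the 10 µM screen went to dose-response testing. GI50, the concentration giving 50% of maximal inhibition of proliferation, and TGI, the concentration giving total growth inhibition, were derived from the dose-response curves.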

[28] = system: HCT-116; test: Growth inhibition of human HCT-116 cells incubated for 48 hrs by sulforhodamine B assay; procedure, shortened: as §2
[29] = system: MDA-MB-435; test: Growth inhibition of human MDA-MB-435 cells incubated for 48 hrs by sulforhodamine B assay; conditions: for CC50: read-out: LC50 (the source's name); procedure, shortened: as §2
[30] = system: OVCAR-3; test: Growth inhibition of human OVCAR-3 cells incubated for 48 hrs by sulforhodamine B assay; conditions: for CC50: read-out: LC50 (the source's name)
Procedure, shortened: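 NCI DTP 60-line human tumour panel. Dose-response curves were run only for ligands active in the initial 10 µM screen. GI50 (concentration giving 50% of maximal inhibition of proliferation) and TGI (concentration giving total growth inhibition) were derived from these curves.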

[31] = system: ACHN; test: Growth inhibition of human ACHN cells incubated for 48 hrs by sulforhodamine B assay; procedure, shortened: as §1
[32] = system: Hs-578T; test: Growth inhibition of human Hs-578T cells incubated for 48 hrs by sulforhodamine B assay; conditions: for CC50: read-out: LC50 (the source's name); procedure, shortened: as §2
[33] = system: SK-OV-3; test: Growth inhibition of human SK-OV-3 cells assessed as cell growth at 0.1 uM incubated for 48 hrs by sulforhodamine B assay relative to control; conditions: read-out: Activity
[34] = system: TK-10; test: Growth inhibition of human TK-10 cells assessed as cell growth at 1 uM incubated for 48 hrs by sulforhodamine B assay relative to control; conditions: read-out: Activity
[35] = system: SK-OV-3; test: Growth inhibition of human SK-OV-3 cells assessed as cell growth at 100 uM incubated for 48 hrs by sulforhodamine B assay relative to control; conditions: read-out: Activity

## CCc1cccc(C)c1NC(=O)c1sc2nc3c(cc2c1N)C(=O)CCC3
[1]
  growth at 0.01 µM: 92%
[2]
  growth at 0.01 µM: 101%
[3]
  growth at 0.01 µM: 97%
[4]
  growth at 0.01 µM: 96%
[5]
  growth at 0.01 µM: 87%
[6]
  growth at 0.01 µM: 94%
[7]
  growth at 0.01 µM: 97%
[8]
  growth at 0.1 µM: 89%
[9]
  growth at 0.1 µM: 102%
[10]
  growth at 0.1 µM: 100%
[11]
  growth at 0.1 µM: 88%
[12]
  growth at 0.1 µM: 104%
[13]
  growth at 0.1 µM: 88%
[14]
  growth at 0.1 µM: 72%
[15]
  growth at 1 µM: 47%
[16]
  growth at 1 µM: -50%
[17]
  growth at 1 µM: 54%
[18]
  growth at 1 µM: 37%
[19]
  growth at 1 µM: 45%
[20]
  growth at 1 µM: 31%
[21]
  growth at 100 µM: 28%
[22]
  growth at 100 µM: -31%
[23]
  growth at 100 µM: 4%
[24]
  growth at 100 µM: 34%
[25]
  growth at 100 µM: 12%
[26]
  GI50: 0.346 µM
  LC50: > 100 µM
  TGI: ≥ 100 µM
[27]
  GI50: 2.42 µM
  TGI: ≥ 100 µM
  CC50: > 100 µM
[28]
  GI50: 0.471 µM
  LC50 (concentration killing 50% of cells): > 100 µM
  TGI: > 100 µM
[29]
  GI50: 0.148 µM
  CC50: > 100 µM
[30]
  GI50: 0.374 µM
  TGI: 2.3 µM
  CC50: > 100 µM
[31]
  GI50: 0.795 µM
  TGI: > 100 µM
[31]; read-out: LC50 (the source's name)
  CC50: > 100 µM
[32]
  TGI: > 100 µM
  CC50: > 100 µM

## CN1CCc2nc3sc(C(N)=O)c(N)c3c(-c3cccs3)c2C1
[1]
  growth at 0.01 µM: 96%
[2]
  growth at 0.01 µM: 109%
[3]
  growth at 0.01 µM: 106%
[4]
  growth at 0.01 µM: 104%
[7]
  growth at 0.01 µM: 98%
[8]
  growth at 0.1 µM: 97%
[9]
  growth at 0.1 µM: 103%
[10]
  growth at 0.1 µM: 99%
[11]
  growth at 0.1 µM: 105%
[12]
  growth at 0.1 µM: 116%
[33]
  growth at 0.1 µM: 92%
[14]
  growth at 0.1 µM: 111%
[15]
  growth at 1 µM: 104%
[16]
  growth at 1 µM: 90%
[17]
  growth at 1 µM: 111%
[18]
  growth at 1 µM: 93%
[19]
  growth at 1 µM: 80%
[34]
  growth at 1 µM: 103%
[20]
  growth at 1 µM: 106%
[21]
  growth at 100 µM: 2%
[22]
  growth at 100 µM: -60%
[23]
  growth at 100 µM: 3%
[24]
  growth at 100 µM: 14%
[35]
  growth at 100 µM: 17%
[25]
  growth at 100 µM: 7%
[26]
  GI50: 3.77 µM
  LC50: > 100 µM
  TGI: > 100 µM
[27]
  GI50: 2.89 µM
  TGI: 48.4 µM
  CC50: > 100 µM
[28]
  GI50: 2.31 µM
  LC50 (concentration killing 50% of cells): > 100 µM
  TGI: > 100 µM
[29]
  GI50: 3.13 µM
  TGI: > 100 µM
  CC50: > 100 µM
[30]
  GI50: 2.16 µM
  TGI: 6.23 µM
  CC50: > 100 µM
[32]
  GI50: 3.07 µM
  TGI: 21.7 µM
  CC50: > 100 µM
